# Assay outcomes as filed in PubChem BioAssay.
# This is a sample that favours compounds with a hit; in the whole collection about 1.9% have one here.
# Rin1 Abl inh: inhibitors of human Rin1-Abl protein interaction | P00519+Q13671 | TR-FRET Rin1/Abl binding, biochemical | inhibition, % at 7.35 µM | 360,000 compounds, 0.4% hits; in the data active means inhibition above about 5%, passing the limit was not always enough
# SR-BI uptake up: enhances SR-BI lipid uptake from DiI-HDL. 320,000 compounds, 0.096% hits. CHO ldlA[mSR-BI] cells, DiI-HDL uptake fluorescence, 3 h; 100 = double the neutral-control signal. activation, % at 12.5 µM;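 active means mean replicate activation of at least 60% and every replicate at or above 60%; inconclusive means mean or all-replicate condition met, but not both; inactive means mean below 60% and not all replicates reaching 60%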
#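 Test system: SR-BI-overexpressing, LDLR-lacking CHO cells. Measured by: DiI fluorescence, bottom read. Medium: Ham's F12 with 0.5% BSA, HEPES 25 mM, pH 7.4. Timing: 3 h uptake period with compound, 37 °C.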
# SR-BI HDL uptake: inhibitors of mouse SR-BI mediated HDL lipid uptake; ldlA[mSR-BI] CHO cells, DiI-HDL uptake fluorescence, 3 h; Q61009; inhibition, % at 12.5 µM; 320,000 compounds, 0.96% hits;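 active means mean replicate inhibition of at least 70% and a set share of replicates each scoring 70 or more; inconclusive means meets just one of the two criteria; inactive means fails both criteria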
# GRK2 inh: inhibitors of human GRK2 displacing RNA aptamer; inhibition of aptamer binding, % at 10 µM; bead flow cytometry, FAM-aptamer displacement from GRK2; 330,000 compounds, 0.59% hits;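 active means inhibition of aptamer binding above 40%, roughly 3 SD of noise, on plates passing a quality check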;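 further: median bead fluorescence of bound FAM aptamer so fluorescent compounds give negative values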
# Target sequence (P25098 whole entry, looked up): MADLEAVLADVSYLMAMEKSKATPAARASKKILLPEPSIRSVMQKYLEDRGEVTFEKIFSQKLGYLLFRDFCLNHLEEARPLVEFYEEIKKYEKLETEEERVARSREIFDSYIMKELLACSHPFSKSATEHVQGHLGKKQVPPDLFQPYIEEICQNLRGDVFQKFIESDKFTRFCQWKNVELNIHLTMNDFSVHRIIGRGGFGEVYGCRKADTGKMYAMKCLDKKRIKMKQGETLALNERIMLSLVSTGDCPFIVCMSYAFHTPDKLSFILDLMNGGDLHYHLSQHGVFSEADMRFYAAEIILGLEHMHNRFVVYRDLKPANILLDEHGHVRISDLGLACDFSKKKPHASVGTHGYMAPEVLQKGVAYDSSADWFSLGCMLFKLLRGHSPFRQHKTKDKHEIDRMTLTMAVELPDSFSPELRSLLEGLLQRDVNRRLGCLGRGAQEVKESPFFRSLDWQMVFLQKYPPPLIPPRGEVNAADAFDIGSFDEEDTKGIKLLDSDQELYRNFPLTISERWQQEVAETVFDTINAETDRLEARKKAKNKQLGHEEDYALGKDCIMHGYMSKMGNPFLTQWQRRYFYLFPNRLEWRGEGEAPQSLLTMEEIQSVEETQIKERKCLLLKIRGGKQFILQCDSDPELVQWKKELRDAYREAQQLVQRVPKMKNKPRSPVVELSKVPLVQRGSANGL
# Numbers stand for hits; - = inactive; ? = inconclusive; . = not tested or not shown.
SMILES,Rin1 Abl inh,SR-BI uptake up,SR-BI HDL uptake,GRK2 inh
O=C(c1ccncc1)N1N=C(c2ccc(Br)cc2)CC1c1ccccc1O (centres undefined),-,-,75,-
CCCCOc1ccc(C(=O)Nc2cccc(-n3cnnn3)c2)cc1OC,-,-,75,-
O=c1c(O)c(-c2ccc(O)cc2)oc2cc(O)cc(O)c12,-,-,-,-
COc1cccc(-c2nc(CS(=O)(=O)CC(=O)N3CCN(C4CCCCC4)CC3)c(C)o2)c1,-,-,75,-
Cc1cccc(NC(=S)NNC(=O)Cc2ccccc2)c1,-,211,-,-
Cc1cc(C)c(S(=O)(=O)N2CCN(C(=O)c3c(C)nn(-c4ccccc4)c3Cl)CC2)c(C)c1,-,-,77.6,.
O=C(NNC(=O)c1cc2ccccc2o1)c1ccc(Cl)cc1,-,510,-,-
Cc1ccc(/C=N/NC(=O)c2ccc(NC(=O)c3ccc(Cl)cc3)cc2)o1,-,-,-,-
O=C1NN=C2CCCCCCC12 (centres undefined),-,.,.,.
CC1CCCC(C)N1C(=O)COc1ccc(C(=O)Nc2ccccc2N2CCOCC2)cc1 (centres undefined),-,-,82,-
CC1CCC(C(C)C)C(OC(=O)C2=C3c4ccccc4S(=O)(=O)N3CC2)C1 (centres undefined),-,-,71,-
COc1cc(/C=C/C(=O)OCC(=O)Nc2ccc(S(=O)(=O)N3CCCC3)cc2)ccc1O,-,-,82,-
O=C(Nc1ccc(N2CCOCC2)cc1)c1cccc(S(=O)(=O)N2CCCC2)c1,-,-,-,-
O=C(N/N=C/c1ccc(OC(=O)c2ccccc2Cl)cc1)c1cc(O)cc(O)c1,-,-,-,55
CN(C(=O)c1ccc(NC(=O)Cc2ccc(NC(=O)C3CCN(C(=O)CCc4ccccc4)CC3)cc2)cc1)C1CCCC1,-,-,-,.
COc1cccc(/C=C/C(=O)OCC(=O)Nc2ccc(S(=O)(=O)N3CCCC3)cc2)c1,-,-,-,-
COc1ccccc1OCCn1cc(/C=N/NC(=O)c2ccncc2)c2ccccc21,-,-,-,-
Cc1cccc(C)c1NC(=O)c1cccc2c1C(=O)N(C1CCCCC1)C2,-,.,-,-
Cc1cnc(C(=O)N(CC(C)C)c2c(N)n(CC(C)C)c(=O)[nH]c2=O)cn1,-,-,-,.
COc1ccc(NC(=O)CN(C)C(=O)c2cc(-c3ccco3)nc3ccccc23)cc1,-,-,-,76
O=C(O)C1CC=CCC1C(=O)Nc1ccc(F)c(F)c1 (centres undefined),-,-,-,-
C/C(CC(=O)Nc1ccc(N(C)C)cc1)=N\NC(=O)c1ccccn1,-,-,-,-
Cc1ccc(C(O)c2ncc(-c3cccc4ccccc34)[nH]2)c(C)c1 (centres undefined),-,.,.,.
N#CC1C(=N)Cc2ccccc2-c2ccccc21 (centres undefined),-,-,-,.
Cc1ccc(C(=O)Nc2cccc(C(=O)N/N=C/c3ccc(F)cc3)c2)cc1,-,-,76,-
SMILES,Rin1 Abl inh,SR-BI uptake up,SR-BI HDL uptake,GRK2 inh
CCN(CC)C(=O)C1=C(C)N(CCCOC)C(=O)C(CC(=O)NCCc2ccccn2)C1 (centres undefined),-,.,.,.
CC1C/C(=N\NC(N)=S)c2cc(Cl)ccc2S1 (centres undefined),-,-,80.1,-
CCC(=O)N(CC)c1nc(-c2ccc(OC)cc2)cs1,-,-,87.1,-
COC(=O)c1ccc2c(c1)C(C)(C)C(/C=C/c1ccc(OC)c(OC)c1OC)=[N+]2C,-,-,105.2,-
Cc1cc2[nH]c(=S)[nH]c2cc1C,-,-,73,-
Cn1c(=O)c2ncn(CC(=O)NCCOc3ccccc3)c2n(C)c1=O,-,-,-,-
C=CCOc1ccc(C[C@H](N)C(=O)NC[C@H]2O[C@@H](n3cnc4c(N)ncnc43)[C@H](O)[C@@H]2O)cc1,-,-,-,43.0
CN(C)c1ccc(/C=C/c2ccc3ccccc3n2)cc1,-,-,-,-
CC1=Nc2ccccc2/C1=C\c1sc(Nc2ccc(C)cc2)nc1O,-,-,75,-
CSC(=Nc1ccccc1)N=C(SCc1ccccc1)N(C)C,-,-,86.0,.
CCOC(=O)c1[nH]c2ccccc2c1NC(=O)c1cc(OC)c(OC)c(OC)c1,-,-,-,-
N#Cc1sc2nc(N3CCCCC3)c3c(c2c1N)CCCC3,-,-,73.9,-
O=C(Nc1cccc(Br)c1)c1ccc(OC2CSC2)cc1,.,.,.,-
CCCN1C(=O)/C(=C/c2ccc(N3CCCC3)c(C)c2)NC1=S,-,-,86.6,-
COc1cccc(NC(=O)c2ncc(Cl)c(Cl)c2Cl)c1,-,-,-,-
Cc1ccc(NC(=O)CCc2c(C)nn(-c3ccc(N4CCOCC4)nn3)c2C)cc1C,-,-,79,-
COc1ccc(C(C)=O)cc1CN1C(=O)C(C)ON=C1c1cccc(C(F)(F)F)c1 (centres undefined),-,.,.,.
CCOC(=O)c1c(C)n(-c2ccc(C)cc2)c2c(C(C(C)=O)C(=O)O)c(Br)c(O)c(O)c12 (centres undefined),-,-,-,-
O=C(Nc1ccc(-c2cn3c(n2)SCC3)cc1)c1ccc2c(c1)OCO2,-,-,82,-
O=C(NNC(=O)c1ccc2ccccc2c1O)c1ccccc1Cl,-,-,-,-
CN(C)CCNC(=O)c1cccc(-c2cccc3nncn23)c1,-,.,.,.
CCOc1ccc(NC(=O)Nc2cccnc2)cc1,-,-,-,-
Cn1c2c(sc1=O)CCC2,-,.,.,.
Cc1[nH]n(-c2nc(-c3ccc(Cl)cc3)cs2)c(=O)c1N=Nc1ccc(O)cc1,-,-,110,-
COC(=O)c1ccc(OS(=O)(=O)N(C)C)cc1,-,-,-,-
SMILES,Rin1 Abl inh,SR-BI uptake up,SR-BI HDL uptake,GRK2 inh
C/C(=N\NS(=O)(=O)c1ccccc1)c1cccc(NC(=O)c2cccc(Cl)c2)c1,-,-,-,60
COc1cc(/C=N/n2nnnc2Nc2ccccc2)cc(OC)c1OC,-,-,89,-
CC(C)N1CCC(NC(=O)Nc2ccc3c(c2)OCO3)CC1,-,-,-,-
CCOC(=O)N(C)c1c(CC)nc2c(OCc3ccc(Cl)cc3)cccn12,-,.,.,.
COc1ccc(N=Nc2c(C)[nH]c3ccccc23)cc1,-,-,88,-
CS(=O)(=O)c1ccc(C(=O)Nc2nc(-c3ccco3)c(-c3ccco3)s2)cc1,-,-,-,.
CCOC(=O)C1=C(C)NC(=S)N(C(C)=O)C1c1ccc(OC)c(OC)c1 (centres undefined),-,-,-,-
COc1cccc(C(=O)N=c2sc3c(C)ccc(OC)c3n2C)c1,-,-,80.7,-
COc1cccc(C(=O)NNC(=O)c2ccc3ccccc3c2O)c1,-,-,108,-
Nc1ncnc2c1ncn2[C@@H]1O[C@H](CNCc2ccc(OCC(=O)Nc3nccs3)cc2)[C@@H](O)[C@H]1O,-,-,-,-
C/C(=N\NC(=O)c1c(Cl)cnn1C)c1cccc(NC(=O)c2ccc(C)cc2)c1,-,-,85,-
CC(C)(C)OC(=O)N(Cc1ccccc1)Cc1cccc(OCc2cccc(NC(=O)c3ccccc3)c2)c1,-,-,73,.
COc1cccc(C2(O)CCN(C(=O)Cc3cccnc3)CC2)c1,-,-,-,-
